Bioassay records: PubChem, several laboratories
Only some compounds are listed: those with a hit (about 3.1% of all), similar ones and a draw of the others.
Hep lipid drop: modulators of hepatic lipid droplet formation. AML12 mouse hepatocytes, oleate lipid droplets, BODIPY imaging. inhibition, % at 6.5 µM. 240,000 tested, 0.4% active;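 active means lipid droplet intensity inhibited by at least 50%, with more than 500 cells counted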
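Test system: AML12 hepatocytes (mouse); reagent: oleate loading, 100 µM; dosing: one dose, 6.5 µM compound; incubation: overnight exposure; signal: fluorescence imaging, 20x objective, two fields per well; read-out basis: % inhibition of corrected integrated BODIPY droplet signal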
aDG glyco up: increases alpha dystroglycan glycosylation; Pro5-aDG cells, alpha-DG glycosylation AlphaScreen (IIH6); 0% Pro5, 100% B10-LARGE cell signal; activation, % at 10 µM; 360,000 tested, 0.22% active; AID 624168;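 active means activation of at least 8% versus controls, or a plate z-score of at least 8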;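 further: Pro5 are CHO cells carrying HIG-tagged alpha-DG that lacks glycosylation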
ADAM10 inh: ADAM10 inhibition, QFRET primary screen; O14672; recombinant ADAM10, EDANS/DABCYL FRET peptide cleavage, 3 h; inhibition, % at 7 µM; 370,000 tested, 0.62% active; AID 720582;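 active means inhibition above a per-campaign cutoff equal to the mean of compounds falling between control-based bounds plus 3 SD, cut at about 20% in these data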;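 further: 0% = DMSO wells while the 100% control is not disclosed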
ADAM17 inh: inhibitors of human ADAM17; recombinant ADAM17, EDANS/DABCYL FRET peptide cleavage; P78536; 370,000 tested, 0.83% active; AID 720648; inhibition, % at 6.95 µM;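 active means inhibition above the mean of compounds lying between control limits plus 3 SD, set per campaign, cut at about 8.5% in these data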;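 further: 0% = DMSO-only wells as the low control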
Target sequence (P78536 215-824 limits assumed): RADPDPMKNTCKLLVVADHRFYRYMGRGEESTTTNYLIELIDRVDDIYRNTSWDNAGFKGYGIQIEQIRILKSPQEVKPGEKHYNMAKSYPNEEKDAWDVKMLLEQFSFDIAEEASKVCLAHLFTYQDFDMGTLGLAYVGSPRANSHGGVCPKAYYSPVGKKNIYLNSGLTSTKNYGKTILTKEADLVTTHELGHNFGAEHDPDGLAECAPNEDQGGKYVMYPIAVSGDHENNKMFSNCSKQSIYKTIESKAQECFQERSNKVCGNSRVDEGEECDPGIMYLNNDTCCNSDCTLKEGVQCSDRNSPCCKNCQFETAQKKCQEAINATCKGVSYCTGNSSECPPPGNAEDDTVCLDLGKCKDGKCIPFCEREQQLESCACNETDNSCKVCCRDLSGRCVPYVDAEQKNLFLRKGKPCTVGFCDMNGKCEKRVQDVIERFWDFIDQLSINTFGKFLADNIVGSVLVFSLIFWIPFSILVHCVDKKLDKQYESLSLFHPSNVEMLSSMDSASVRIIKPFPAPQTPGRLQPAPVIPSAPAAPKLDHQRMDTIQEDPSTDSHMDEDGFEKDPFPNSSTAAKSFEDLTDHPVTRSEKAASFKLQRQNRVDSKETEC
MPTP inh: blocks calcium-induced mitochondrial swelling; isolated mouse mitochondria, Ca2+ swelling absorbance, 30 min; inhibition, % at 10 µM; 360,000 tested, 1.4% active; AID 602449;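 active means inhibition of 50% or more, scaled per plate between neutral and stimulator controls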;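 further: 0% = DMSO wells given calcium and 100% = 1 mM EGTA wells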
V-ATPase pHluor: alters yeast V-ATPase proton transport | response, % at 10 µM | AID 504577 | 350,000 tested, 0.37% active | S. cerevisiae, pHLuorin cytosolic pH fluorescence; in the data active means response mostly above about 7.3%, no sharp cut-off; inactive means mostly below about 5.4%; further: actives read high
ADAM10 ctr: counter-screen for ADAM17 exosite inhibitors: inhibitors of human ADAM10; inhibition, % at 6.95 µM; recombinant ADAM10, EDANS/DABCYL FRET peptide cleavage, 3 h; 2,900 tested, 47% active; shares compounds with ADAM17 inh;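 active means mean inhibition over the triplicate runs exceeds the activity threshold set in the earlier primary screen, cut at about 20% in these data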;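 further: 0% = DMSO wells and 100% = marimastat wells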
ADAM17 confirm: human ADAM17 inhibition, confirmation; recombinant ADAM17, EDANS/DABCYL QFRET peptide cleavage; 2,900 tested, 65% active; inhibition, % at 6.95 µM; shares compounds with ADAM17 inh;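 active means mean inhibition across replicates above the hit cutoff set in the primary screen, cut at about 8.5% in these data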;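 further: 0% = DMSO wells and 100% = marimastat wells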
An asterisk follows results filed as active; · = no result given.

SMILES | Hep lipid drop | aDG glyco up | ADAM10 inh | ADAM17 inh | MPTP inh | V-ATPase pHluor | ADAM10 ctr | ADAM17 confirm
CC(c1cccs1)N(Cc1ccco1)C(=O)Nc1ccc(Cl)c(Cl)c1 (stereo unspecified) | -2.0 | 0.3 | 9.7 | 8.6* | 29.3 | -2.2 | -0.7 | 6.3
COC(=O)[C@]12C[C@H](CC(=O)NCC3CCCCC3)C(=O)N(CCc3ccc(OC)c(OC)c3)C1=C[C@H](COCc1ccccc1)O[C@@H]2C | · | · | 5.9 | 10.6* | · | · | 26.0* | 9.1*
O=C(C1CCCN1S(=O)(=O)c1ccc(Cl)s1)N1CCc2ccccc2C1 (stereo unspecified) | · | · | -7.1 | -1.5 | · | · | · | ·
Cc1ccc(-c2nc(SCC(=O)Nc3cc(S(=O)(=O)N4CCCCC4)ccc3Cl)n[nH]2)cc1 | -24.4 | 0.6 | 19.1 | 14.3* | 1.1 | 0.9 | 32.1* | 13.9*
COc1ccc(CN(CCN2CCOCC2)C(=O)c2cc(F)cc(F)c2)cc1OC | · | · | -1.2 | 0.6 | · | · | · | ·
CCCC(=O)OC12CCCN(C1)/C(=C/c1ccc(OC)cc1)C2 (stereo unspecified) | · | · | 0.0 | 0.1 | · | · | · | ·
COC(=O)[C@]12C[C@H](CC(=O)NCCc3ccccc3OC)C(=O)N(Cc3cccc4ccccc34)C1=C[C@H](COCc1ccccc1)O[C@@H]2C | · | · | 11.7 | 6.2 | · | · | · | ·
CCC(=O)N(Cc1ccccc1)c1ccccc1C(=O)Nc1cc(OC)ccc1OC | · | · | -2.2 | -2.3 | · | · | · | ·
Cc1ccc(SCc2nnc(NC(=O)c3ccccc3)s2)cc1 | · | -0.1 | -7.7 | -1.3 | -0.6 | 0.7 | · | ·
Fc1ccc2[nH]c3c(Cl)ncnc3c2c1 | 3.2 | 0.3 | -343.5 | -68.3 | -0.9 | 5.6 | · | ·
Nc1nc(Nc2cccc(C(F)(F)F)c2)nc(C(F)(F)F)n1 | · | 0.4 | 17.2 | 14.8* | 1.3 | 3.1 | 22.6* | 15.7*
O=C(CCn1c2c(c3ccccc31)CCCC2)NNC(=O)c1ccc([N+](=O)[O-])cc1 | -3.7 | 0.0 | 16.3 | 11.0* | 1.9 | 1.6 | 16.7 | 9.9*
C1CCCN(c2nc3nonc3nc2N2CCCCCC2)CC1 | 0.2 | -0.2 | -2.0 | -1.2 | -0.9 | -0.1 | · | ·
Nc1ccccc1Sc1ccc(C(=O)c2ccccc2C(=O)O)cc1[N+](=O)[O-] | 2.5 | -0.3 | 16.1 | 9.0* | 1.0 | -4.0 | 6.4 | 2.5
CN(c1ccc(C(=O)Nc2ccc3c(c2)OCCO3)cc1)S(C)(=O)=O | -4.1 | -0.3 | 9.9 | 9.4* | -0.9 | 3.5 | 0.6 | 1.9
CCC(C)CNC(=O)c1cn(C(C)c2ccccc2)nn1 (stereo unspecified) | · | · | -10.2 | -2.1 | · | · | · | ·
CCOC(=O)c1c(C)[nH]c(N=Nc2cccc(C)c2)c1C | 31.4 | -0.4 | 13.7 | 9.7* | 4.8 | -0.3 | 24.4* | 13.7*
N#CCOc1ccccc1CNC[C@H]1O[C@@H](n2cnc(C(N)=O)n2)[C@H](O)[C@@H]1O | · | -0.2 | 2.6 | 9.7* | 0.5 | 1.9 | 15.4 | 7.0
CC(C)(C)OC(=O)NCc1ccc(NC(=O)c2nc[nH]c2C(=O)N[C@@H](Cc2ccccc2)C(=O)OC(C)(C)C)cc1 | 2.9 | -0.3 | 17.4 | 8.9* | 0.2 | 5.6 | 46.2* | 23.3*
COc1ccc(C(=O)c2c[nH]c3ccccc23)cc1 | 5.2 | 0.6 | 12.9 | 11.2* | -5.9 | -0.1 | -1.6 | 0.7
CCN(CC)CCOC(=O)C(c1ccccc1)c1ccccc1 | -3.1 | -0.1 | -9.9 | -4.2 | -1.1 | 4.5 | · | ·
CC(CCc1ccccc1)NC(=O)C(Cc1ccccc1)NS(=O)(=O)c1cccs1 (stereo unspecified) | 0.7 | 0.2 | 3.0 | 9.8* | 0.4 | 0.4 | 21.3* | 9.3*
S=C(Nc1cccc(Cl)c1)OC1CCC12CCC(c1ccccc1)CC2 (stereo unspecified) | · | · | 0.8 | 0.7 | · | · | · | ·
CCc1noc(C)c1C(=O)OC(C)C(=O)Nc1ccc2c(c1)OCO2 (stereo unspecified) | · | -0.1 | -11.5 | 8.8* | -1.2 | -1.0 | 14.7 | 12.8*
